ChEMBL document CHEMBL1142730, “Design of HIV-1 protease inhibitors active on multidrug-resistant virus” (J Med Chem, 2005)

Key:
[1] = tested on: Human immunodeficiency virus 1; assay: Protease inhibitory activity against HIV-1 r13034 mutant strain was determined; format: functional, organism-based
[2] = tested on: Human immunodeficiency virus 1; assay: Protease inhibitory activity against HIV-1 r13363 mutant strain was determined; format: functional, organism-based
[3] = tested on: Human immunodeficiency virus 1; assay: Protease inhibitory activity against HIV-1 GSS004421 mutant strain was determined; format: functional, organism-based
[4] = tested on: Human immunodeficiency virus 1; assay: Protease inhibitory activity against HIV-1 r13025 mutant strain was determined; format: functional, organism-based
[5] = tested on: Human immunodeficiency virus 1; assay: Toxicity value against wild type HIV-1 IIIB was determined; format: functional
Procedure, shortened: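 MT4 cells (150 000 cells/mL) mock-infected, run in parallel with HIV-infected cultures over an identical compound concentration range. Incubated 3 days at 37 °C, 5% CO₂. Reduced expression of the […] GFP reporter serves as the toxicity marker.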

[6] = tested on: Human immunodeficiency virus 1; assay: Protease inhibitory activity against wild type HIV-1 IIIB was determined; format: functional, organism-based

Cc1cccc(C)c1OCC(=O)N[C@@H](Cc1ccccc1)[C@@H](O)C[C@H](Cc1ccccc1)NC(=O)[C@H](C(C)C)N1CCCNC1=O [LOPINAVIR]
pEC50 [1]: 6.59
pEC50 [2]: 6.28
pEC50 [3]: 6.02
pEC50 [4]: 7.84
pCC50 [5]: 4.95
EC50 [6]: 9.77 nM

CC(C)CN(C[C@@H](O)[C@H](Cc1ccccc1)NC(=O)O[C@H]1CO[C@H]2OCC[C@H]21)S(=O)(=O)c1ccc2nc(N(C)CCCN3CCCC3)sc2c1
pEC50 [1]: 7.36
pEC50 [2]: 5.52
pEC50 [3]: 6.81
pEC50 [4]: 6.16
pCC50 [5]: 4.58
EC50 [6]: 24 nM

CNCCNc1nc2ccc(S(=O)(=O)N(CC(C)C)C[C@@H](O)[C@H](Cc3ccccc3)NC(=O)O[C@H]3CO[C@H]4OCC[C@H]43)cc2s1
pEC50 [1]: 6.43
pEC50 [2]: 6.11
pEC50 [3]: 6.5
pEC50 [4]: 6.49
pCC50 [5]: < 4.49
EC50 [6]: 209 nM

CC(C)CN(C[C@@H](O)[C@H](Cc1ccccc1)NC(=O)O[C@H]1CO[C@H]2OCC[C@H]21)S(=O)(=O)c1ccc2nc(NCCCN(C)C)sc2c1
pEC50 [1]: 8.17
pEC50 [2]: 7.53
pEC50 [3]: 7.72
pEC50 [4]: 7.69
pCC50 [5]: 4.73
EC50 [6]: 57.5 nM

CC(C)CN(C[C@@H](O)[C@H](Cc1ccccc1)NC(=O)O[C@H]1CO[C@H]2OCC[C@H]21)S(=O)(=O)c1ccc2nc(N(C)C)oc2c1
pEC50 [1]: 6.92
pEC50 [2]: 5.38
pEC50 [3]: 6.58
pEC50 [4]: 6.66
pCC50 [5]: < 4.49
EC50 [6]: 4.17 nM

CC(C)CN(C[C@@H](O)[C@H](Cc1ccccc1)NC(=O)O[C@H]1CO[C@H]2OCC[C@H]21)S(=O)(=O)c1ccc2nc(NCCN3CCCC3)oc2c1
pEC50 [1]: 7.48
pEC50 [2]: 6.88
pEC50 [3]: 7.21
pEC50 [4]: 7.12
pCC50 [5]: 4.49
EC50 [6]: 26.3 nM

CC(C)CN(C[C@@H](O)[C@H](Cc1ccccc1)NC(=O)O[C@H]1CO[C@H]2OCC[C@H]21)S(=O)(=O)c1ccc2nc(NCCN(C)C)oc2c1
pEC50 [1]: 7.61
pEC50 [2]: 6.7
pEC50 [3]: 6.81
pEC50 [4]: 6.87
pCC50 [5]: < 4.49
EC50 [6]: 81.3 nM

COC(=O)N[C@H](C(=O)N[C@@H](Cc1ccccc1)[C@@H](O)CN(Cc1ccc(-c2ccccn2)cc1)NC(=O)[C@@H](NC(=O)OC)C(C)(C)C)C(C)(C)C [ATAZANAVIR]
pEC50 [2]: 7.23
pEC50 [3]: 7.32
pEC50 [4]: 5.78
pCC50 [5]: 4.53
EC50 [6]: 15.1 nM

CC(C)(C)NC(=O)[C@@H]1CN(Cc2cccnc2)CCN1C[C@@H](O)C[C@@H](Cc1ccccc1)C(=O)N[C@H]1c2ccccc2C[C@H]1O.O
pEC50 [1]: 5.9
pEC50 [2]: 6.39
pEC50 [3]: 6.47
pEC50 [4]: 5.97
pCC50 [5]: < 4.49
EC50 [6]: 39.8 nM

Cc1c(O)cccc1C(=O)N[C@@H](CSc1ccccc1)[C@H](O)CN1C[C@H]2CCCC[C@H]2C[C@H]1C(=O)NC(C)(C)C
pEC50 [1]: 5.9
pEC50 [2]: 5.82
pEC50 [3]: 6.28
pEC50 [4]: 5.31
pCC50 [5]: 4.75
EC50 [6]: 70.8 nM

CCC[C@@]1(CCc2ccccc2)CC(O)=C([C@H](CC)c2cccc(NS(=O)(=O)c3ccc(C(F)(F)F)cn3)c2)C(=O)O1
pEC50 [2]: 6.15
pEC50 [3]: 6.73
pEC50 [4]: 5.74
pCC50 [5]: < 4.49
EC50 [6]: 501 nM

CC(C)(C)NC(=O)[C@@H]1C[C@@H]2CCCC[C@@H]2CN1C[C@@H](O)[C@H](Cc1ccccc1)NC(=O)[C@H](CC(N)=O)NC(=O)c1ccc2ccccc2n1
pEC50 [1]: 5.91
pEC50 [2]: 7.54
pEC50 [3]: 6.3
pEC50 [4]: 6.83
pCC50 [5]: 4.68
EC50 [6]: 26.3 nM

CC(C)CN(C[C@@H](O)[C@H](Cc1ccccc1)NC(=O)O[C@H]1CO[C@H]2OCC[C@H]21)S(=O)(=O)c1ccc2nc(N(C)C)sc2c1
pEC50 [2]: 5.36
pEC50 [3]: 6.59
pEC50 [4]: 7.31
pCC50 [5]: < 4.49
EC50 [6]: 3.47 nM
